{"data": "Measured values pooled from the literature", "target": "NUAK family SNF1-like kinase 2 (NUAK2, Homo sapiens, UniProt Q9H093)", "One construct used (Q9H093 1-628)": "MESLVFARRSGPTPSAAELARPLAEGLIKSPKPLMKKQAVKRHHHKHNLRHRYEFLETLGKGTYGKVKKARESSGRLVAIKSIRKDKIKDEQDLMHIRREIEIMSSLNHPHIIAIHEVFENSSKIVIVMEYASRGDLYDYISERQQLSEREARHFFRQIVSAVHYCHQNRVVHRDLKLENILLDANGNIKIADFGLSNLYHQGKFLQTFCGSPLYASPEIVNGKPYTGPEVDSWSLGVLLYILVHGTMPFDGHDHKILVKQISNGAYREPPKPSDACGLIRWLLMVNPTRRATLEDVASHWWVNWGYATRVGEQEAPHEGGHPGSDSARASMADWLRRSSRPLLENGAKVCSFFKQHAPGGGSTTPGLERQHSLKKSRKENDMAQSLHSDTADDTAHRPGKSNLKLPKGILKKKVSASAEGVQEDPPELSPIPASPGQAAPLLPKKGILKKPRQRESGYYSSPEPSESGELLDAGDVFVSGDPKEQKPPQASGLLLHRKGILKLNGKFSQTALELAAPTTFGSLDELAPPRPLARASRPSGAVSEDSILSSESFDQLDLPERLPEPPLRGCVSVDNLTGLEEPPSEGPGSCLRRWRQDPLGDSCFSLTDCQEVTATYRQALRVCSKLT", "note": "Protocols differ between the studies behind these lines."}
{"Compound": "COc1ccc2oc(-c3ccc4nc(N)oc4c3)c/c(=N\\c3ccccc3NC(=O)CCN)c2c1", "effect on": "binding", "tested at": "1 µM", "endpoint": "remaining binding", "value": "93%"}
{"Compound": "CO[C@@H]1[C@H](N(C)C(=O)c2ccccc2)C[C@H]2O[C@]1(C)n1c3ccccc3c3c4c(c5c6ccccc6n2c5c31)C(=O)NC4", "effect on": "enzyme activity", "action": "inhibitor", "tested at": "1 µM", "endpoint": "inhibition", "value": "99%"}
{"Compound": "C1=C/COCc2cc(ccc2OCCN2CCCC2)Nc2nccc(n2)-c2cccc(c2)COC/1", "effect on": "cell-free assay", "tested at": "0.1 µM", "endpoint": "remaining signal", "value": "13%"}
{"Compound": "N#Cc1ccc(NC(=O)Nc2ccccc2)cc1", "effect on": "cell-free assay", "technique": "competition with immobilised ligand", "tested at": "25 µM", "endpoint": "remaining binding", "value": "77%"}
{"Compound": "CNS(=O)(=O)c1ccc(Nc2ncc(C(F)(F)F)c(N3CCC[C@](C)(O)C3)n2)c(C)c1", "effect on": "binding", "technique": "competition with immobilised ligand", "tested at": "1 µM", "endpoint": "remaining binding", "value": "3.9%"}
{"Compound": "CCCCC(=O)Nc1ccc(-c2ccc3ncn(CCC)c(=O)c3c2)cn1", "effect on": "binding", "technique": "competition with immobilised ligand", "tested at": "0.5 µM", "endpoint": "remaining binding", "value": "97%"}
{"Compound": "C=CC(=O)N1CCC([C@@H]2CCNc3c(C(N)=O)c(-c4ccc(Oc5ccccc5)cc4)nn32)CC1", "effect on": "enzyme activity", "action": "inhibitor", "tested at": "1 µM", "endpoint": "inhibition", "value": "24%"}
{"Compound": "C[C@]1(O)CCCN(c2nc(Nc3ccc(S(=O)(=O)N[C@H]4CC[C@H](CN5CCN(c6ccc(C7CCC(=O)NC7=O)cc6F)CC5)CC4)cc3Cl)ncc2C(F)(F)F)C1 (stereo partly drawn)", "effect on": "binding", "technique": "competition with immobilised ligand", "tested at": "1 µM", "endpoint": "remaining binding", "value": "49%"}
{"Compound": "CN1CCN(C(=O)c2ccc(NC(=O)Nc3ccc(N(C)c4ccnc(Nc5ccc(CS(C)(=O)=O)cc5)n4)cc3)cc2)CC1", "effect on": "binding", "tested at": "1 µM", "endpoint": "remaining binding", "value": "39%"}
{"Compound": "Cc1cc(O)c(-c2ccc([C@@H](C)CN(C)C)cc2)c2c1[nH]c(=O)c1sccc12", "effect on": "enzyme activity", "action": "inhibitor", "tested at": "0.1 µM", "endpoint": "inhibition", "value": "3.81%"}
{"Compound": "C[C@H]1CC[C@H](n2c3cnccc3c3cnc(Nc4ccc5c(n4)CCN(C(=O)CO)C5)nc32)CC1", "effect on": "cell-free assay", "tested at": "1 µM", "endpoint": "remaining signal", "value": "34%"}
{"Compound": "CC(C)S(=O)(=O)c1ccc2nccc(Nc3ccc4sc(C5CCCC5)nc4c3)c2c1", "effect on": "enzyme activity", "action": "inhibitor", "tested at": "1 µM", "endpoint": "activity vs control", "value": "121%"}
